For one test, the species on record is Homo sapiens. The test can be described thus: Compound was evaluated for GROalpha-mediated calcium mobilization in human polymorphonuclear neutrophils(PMNs). Type of test: functional. In short, it runs like this:
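Human neutrophils stimulated with GROα, the CXCR2-selective ligand; calcium mobilization measured; mean ± SEM of at least three separate determinations.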
Background: A change in cytosolic calcium serves as a functional read-out for many receptors and channels.

Test [1] concerns the target T1, C-X-C chemokine receptor type 1 (Homo sapiens, UniProt P25024).
T1 sequence (P25024 whole entry): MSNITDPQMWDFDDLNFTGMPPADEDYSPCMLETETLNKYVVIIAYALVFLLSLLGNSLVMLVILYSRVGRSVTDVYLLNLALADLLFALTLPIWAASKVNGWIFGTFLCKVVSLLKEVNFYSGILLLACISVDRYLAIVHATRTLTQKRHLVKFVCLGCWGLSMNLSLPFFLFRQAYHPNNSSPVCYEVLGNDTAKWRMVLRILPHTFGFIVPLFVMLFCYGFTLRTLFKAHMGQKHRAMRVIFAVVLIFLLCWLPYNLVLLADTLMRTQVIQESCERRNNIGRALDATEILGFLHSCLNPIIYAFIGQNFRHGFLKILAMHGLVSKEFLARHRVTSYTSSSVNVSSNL
The test can be described thus: Inhibition of binding of IL-8 to membranes of cloned CXC chemokine receptor 1 expressed in CHO Cells using [125I]IL-8 radioligand. The essentials:
(§1)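 Membranes from CHO cells stably expressing CXCR1 or CXCR2; competition against radiolabeled human recombinant [125I]IL-8; IC50 given as mean ± SEM of three individual experiments.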

The target of test [2] is T2, C-X-C chemokine receptor type 2 (Homo sapiens, UniProt P25025).
T2 sequence (P25025 whole entry): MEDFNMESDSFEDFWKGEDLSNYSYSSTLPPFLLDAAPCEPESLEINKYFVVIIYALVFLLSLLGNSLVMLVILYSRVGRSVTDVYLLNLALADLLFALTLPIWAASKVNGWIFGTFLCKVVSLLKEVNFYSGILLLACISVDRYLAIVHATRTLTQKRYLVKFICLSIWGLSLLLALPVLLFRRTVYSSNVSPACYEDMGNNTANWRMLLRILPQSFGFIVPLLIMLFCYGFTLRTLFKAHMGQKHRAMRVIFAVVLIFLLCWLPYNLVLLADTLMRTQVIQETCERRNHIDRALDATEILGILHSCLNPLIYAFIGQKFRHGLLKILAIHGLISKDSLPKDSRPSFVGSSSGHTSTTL
Kind of test: Inhibition of binding of IL-8 to membranes of cloned CXC chemokine receptor 2 expressed in CHO Cells using [125I]IL-8 radioligand. The essentials: as §1

The test system of test [3] is Oryctolagus cuniculus. Kind of test: Compound was evaluated for inhibition of topical model of delayed type hypersensitivity (DTH) at a dose of 1000 ug in rabbits. It is filed as functional. In short, it runs like this: (§2)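 Rabbits sensitized by complete Freund's adjuvant injected in the nape of the neck; challenged intradermally 5 weeks later with tuberculin (10 units PPD). Compound in methanol (50 µL) or methanol vehicle applied topically to PPD sites 5 min after challenge and reapplied 4 h later. Skin-fold thickness at challenge site measured 48 h after challenge; % inhibition versus vehicle.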

The subject of test [4] is Oryctolagus cuniculus. The test can be described thus: Compound was evaluated for inhibition of topical model of delayed type hypersensitivity (DTH) at a dose of 62.5 ug in rabbits. It is filed as functional. In short, it runs like this:
as §2

Test [5] deals with Oryctolagus cuniculus. Kind of test: Compound was evaluated for inhibition of topical model of delayed type hypersensitivity (DTH) at a dose of 500 ug in rabbits. It is filed as functional. In short, it runs like this: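 Rabbits sensitized by complete Freund's adjuvant injection in the nape of the neck, then challenged intradermally 5 weeks later with tuberculin (10 units PPD). At 5 min post-challenge, compound in methanol (50 µL) or methanol vehicle was applied topically to PPD sites and reapplied 4 h later. Skin-fold thickness at the challenge site was read 48 h after PPD; % inhibition reported.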

Structures are written as SMILES. pIC50: −log10 of the molar value.

For `O=C(Nc1ccccc1)Nc1cc([N+](=O)[O-])ccc1O`, the pIC50 in the test filed under Homo sapiens was 4.86; in test [1], 4.34; in test [2] it was 4.96.

In the case of `N#Cc1ccc(NC(=O)Nc2ccccc2)c(O)c1`, in the test with Oryctolagus cuniculus [3], the Inhibition was 21%. Further, the pIC50 in the test listed under Homo sapiens was 6.92; in test [1], 4.68; in test [2], 6.70.

With `N#Cc1c(Cl)ccc(NC(=O)Nc2ccccc2Br)c1O`, the negative-log IC50 (pIC50) is 8.12 in the test filed under Homo sapiens, 4.95 in test [1] and 7.24 in test [2]. This molecule yielded an Inhibition in the test on Oryctolagus cuniculus [4] of 3%.

In the case of `N#Cc1ccc(NC(=O)Nc2ccccc2Br)c(O)c1Cl`, the pIC50 in the test listed under Homo sapiens was 8.59; in test [1] it was 5.38; in test [2], 7.66.

As for `N#Cc1ccc(NC(=O)Nc2ccccc2Br)c(O)c1`, the values for the negative logarithm of the IC50 (pIC50) (in the test filed under Homo sapiens; in test [1]; in test [2]) were 7.28, 4.82 and 7.60, respectively. This molecule also had an Inhibition in the test with Oryctolagus cuniculus [5] of 31%.

As for `N#Cc1ccc(NC(=O)Nc2ccccc2Br)c(O)c1Br`, the results for the negative logarithm of the IC50 (pIC50) (in the test listed under Homo sapiens; in test [1]; in test [2]) were 9.10, 5.59 and 8.22, respectively. This molecule returned an Inhibition in the test with Oryctolagus cuniculus [5] of 33%.

In the case of `O=C(Nc1ccccc1)Nc1ccc([N+](=O)[O-])cc1O`, the results for the pIC50 (in the test filed under Homo sapiens; in test [1]; in test [2]) were 6.47, 4.74 and 6.49, respectively.

For the molecule `O=C(Nc1ccccc1)Nc1cccc([N+](=O)[O-])c1O`, the pIC50 is 6.29 in the test filed under Homo sapiens, 4.48 in test [1] and 6.07 in test [2].

The term pIC50 denotes −log10 of the IC50, conventionally taken in molar units. The term Inhibition denotes how much of the control response was suppressed.

For the origin of these results see ChEMBL document CHEMBL1149089, “Evaluation of potent and selective small-molecule antagonists for the CXCR2 chemokine receptor” (J Med Chem, 2004).
